Laboratory results: ChEMBL document CHEMBL1127458, “Synthesis and quantitative structure-activity relationships of anticonvulsant 2,3,6-triaminopyridines” (J Med Chem, 1994)

Organism: Mus musculus
Assay: Effective dosage for inhibition of maximal electroshock stimulated convulsions
Type: functional
How it was run: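 Mice (male Carworth Farms #1), groups of at least eight, were given various doses and tested at the previously determined time of peak effect. Protection was defined as abolition of the hind limb tonic extension component of the seizure. Dosing continued until at least two points lay between 0% and 100% protection. The 50% dose and 95% confidence interval were derived by Finney's method.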

SMILES | Log 1/ED50
Cl.Nc1nc(NCc2ccc(F)cc2)ccc1NC(=O)OCCCl | 4.46
CCOC(=O)Nc1ccc(NCc2ccc(C)c(Cl)c2)nc1N.Cl | 4.083
CCOC(=O)Nc1ccc(NCc2ccccc2C)nc1N.Cl | 4.872
Cc1noc(C)c1C(=O)Nc1ccc(NCc2ccc(F)cc2)nc1N.Cl | 3.94
C=CCOC(=O)Nc1ccc(NCc2ccc(F)cc2)nc1N | 4.48
CCOC(=O)Nc1ccc(NCc2ccc(Cl)cc2)nc1N.Cl | 4.388
CCOC(=O)Nc1ccc(NCc2ccc(F)cc2F)nc1N.Cl | 4.321
CCOC(=O)Nc1ccc(NCc2c(C)cccc2C)nc1N.Cl | 5.01
CCOC(=O)Nc1ccc(NCc2ccc(NC(C)=O)cc2)nc1N.Cl | 3.487
CCOC(=O)Nc1ccc(NCc2ccc(C(F)(F)F)cc2)nc1N.Cl | 4.146
CCOC(=O)Nc1ccc(NCc2ccc(S(N)(=O)=O)cc2)nc1N.Cl | 3.572
Cl.Nc1nc(NCc2ccccc2)ccc1NC(=O)Oc1ccccc1 | 3.942
CCOC(=O)Nc1ccc(NCc2ccc(C)cc2C)nc1N.Cl | 4.53
CCOC(=O)Nc1ccc(NCc2ccccc2O)nc1N.Cl | 3.896
CC(=O)Nc1ccc(NCc2ccc(F)cc2)nc1N.Cl | 3.567
Cl.Nc1nc(NCc2ccc(F)cc2)ccc1N1CCOC1=O | 4.065
CCOC(=O)Nc1ccc(NCc2cccc(F)c2)nc1N.Cl | 4.297
CCOC(=O)Nc1ccc(NCc2ccc(C(C)=O)cc2)nc1N.Cl | 3.831
CCOC(=O)Nc1ccc(NCc2c(C)cc(C)cc2C)nc1N.Cl | 5.268
Cl.Nc1nc(NCc2ccc(F)cc2)ccc1NC(=O)Oc1ccccc1 | 3.724
Cl.Nc1nc(NCc2ccc(Cl)cc2)ccc1NC(=O)Oc1ccccc1 | 3.507
CCOC(=O)Nc1ccc(NC(C)c2ccc(F)cc2)nc1N.Cl (stereo not given) | 3.938
CCOC(=O)Nc1ccc(NCc2ccccc2)nc1N.Cl | 4.214
CCOC(=O)Nc1ccc(NCc2ccc(F)cc2)nc1N.Cl | 4.13
COC(=O)Nc1ccc(NCc2ccc(F)cc2)nc1N.Cl | 4.11
